High-throughput results from PubChem BioAssay.
This is one part of a sample in which hits are shown more often than they occur.
ABCG2 block = inhibitors of human ABCG2 transporter, ABCB1 counter-screen. Q9UNQ0. AID 1325. 190,000 compounds, 0.1% hits. inhibition, % at 6.6 µM. IgMXP3 cells, JC-1 efflux, flow cytometry;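 active means inhibition above 80%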;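 further: 0% = DMSO and 100% = nicardipine control wells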
Target sequence (Q9UNQ0 whole entry, looked up): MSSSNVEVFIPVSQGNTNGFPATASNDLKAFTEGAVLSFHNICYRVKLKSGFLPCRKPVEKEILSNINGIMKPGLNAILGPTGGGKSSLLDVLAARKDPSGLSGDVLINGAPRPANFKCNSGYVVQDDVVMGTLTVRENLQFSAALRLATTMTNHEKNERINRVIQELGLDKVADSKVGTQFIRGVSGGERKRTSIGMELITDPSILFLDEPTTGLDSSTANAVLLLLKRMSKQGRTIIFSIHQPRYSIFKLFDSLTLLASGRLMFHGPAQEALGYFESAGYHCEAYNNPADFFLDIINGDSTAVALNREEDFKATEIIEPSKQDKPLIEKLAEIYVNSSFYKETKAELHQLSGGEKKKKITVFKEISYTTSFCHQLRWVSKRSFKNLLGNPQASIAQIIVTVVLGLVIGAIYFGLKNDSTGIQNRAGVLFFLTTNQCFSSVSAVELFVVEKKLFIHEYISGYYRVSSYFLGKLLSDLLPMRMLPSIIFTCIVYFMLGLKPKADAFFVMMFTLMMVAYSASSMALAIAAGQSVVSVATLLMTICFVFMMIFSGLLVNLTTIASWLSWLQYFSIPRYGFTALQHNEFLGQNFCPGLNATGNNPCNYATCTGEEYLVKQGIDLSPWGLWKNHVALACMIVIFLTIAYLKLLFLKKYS
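System: two drug-resistant human cell lines, ABCG2 and ABCB1; controls: nicardipine high and DMSO low controls; times: 10 min exposure at 25 °C with rotation, no wash; detection: flow cytometry of retained JC-1 fluorescence; read-out basis: percent efflux inhibition, scaled nicardipine 100% to DMSO 0%; doses: one concentration, 6.6 µM final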
ABCB1 block = human ABCB1 inhibition, ABCG2 as counter-screen. 190,000 compounds, 0.067% hits. P08183. AID 1326. CCRF-Adr cells, JC-1 efflux, flow cytometry. inhibition, % at 6.6 µM; in the data active means inhibition above about 40%;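 further: 0% = vehicle and 100% = reference inhibitor; higher value means more JC-1 retained so stronger ABCB1 efflux block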
Lmaj promast = reduces viability of Leishmania major promastigotes; inhibition, % at 10 µM; AID 1063; resazurin fluorescence viability; 200,000 compounds, 9% hits;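 further: promastigotes grown with compound for 44 hours at 28 °C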
PKD1 kinase inh = inhibitors of human PKD1 kinase; Q15139; PKD1 kinase fluorescence polarization assay; inhibition, % (concentration not given with the values); 200,000 compounds, 0.056% hits; AID 797
GSH fluor = GSH bead compound fluorescence profile; AID 1776; fluorescence (KMESF) at 10 µM; 190,000 compounds, 0.25% hits; GSH beads flow cytometry, compound fluorescence 488/530 nm; hits give high values; in the data active means fluorescence above about 89;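 further: glutathione beads carrying GST-tagged Bcl family fusion proteins plus one bare bead set; values are compound well signal with DMSO vehicle wells as background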
Avidin fluor = avidin bead compound fluorescence profile. 220,000 compounds, 0.38% hits. Avidin beads, compound fluorescence 488/530 nm, flow cytometry; hits give high values. fluorescence (KMESF) at 10 µM; in the data active means fluorescence above about 47
PKD FP artifact = counter-screen for PKD inhibitors: fluorescence polarization interference. shares compounds with PKD1 kinase inh. PKD1 FP assay interference counter-screen. inhibition, % at 10 µM. 85 tested, under 10 active. AID 1315; call rule not given here
L major 1uM = blocks Leishmania major promastigote growth at 1 uM, repeat screen; shares compounds with Lmaj promast; L. major promastigote growth, resazurin fluorescence, 48 h; inhibition, % at 1 µM; 1,100 compounds, 13% hits; AID 1258;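 active means inhibition above about 50% in both repeat tests, limit read from the data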
Numbers without * were called inactive; x = not tested or not shown. Unless noted, no stated cut-off is given here; in the data, active means inhibition above about 50%; inactive means the rest.

SMILES | ABCG2 block | ABCB1 block | Lmaj promast | PKD1 kinase inh | GSH fluor | Avidin fluor | L major 1uM | others
Cc1ccc(-n2nnnc2CCl)cc1 | 1 | 0 | 96* | -4 | 10 | 11 | 15
CC(=O)c1ccc(NC(=O)C(=O)c2cn(CC(=O)N3CCCCC3)c3ccccc23)cc1 | -1 | 0 | -1 | -8 | 12 | 17 | x
CCOC(=O)C1=Nc2ccccc2C1=[N+]=[N-] | 0 | 0 | 79* | 7 | 32 | 17 | 46
CCC(C#CCN1CCCCC1)(CC)OCCC#N | 0 | 0 | 65* | 1 | 48 | 35 | -4
Cc1cccc(NC(=O)c2sc3nc(N)c(C#N)cc3c2N)c1 | -1 | 0 | 7 | 13 | 14 | 15 | x
O=C1C=C(O)C(n2cncn2)C(c2ccc3c(c2)OCO3)C1 (stereo not given) | 0 | 0 | -10 | -2 | 19 | 12 | x
COc1ccccc1-c1cc(C(=O)NCc2ccc(F)cc2)no1 | 37 | 1 | -3 | 7 | 23 | 23 | x
O=C(OCc1ccccc1)N1CCOCCOCCN(C(=O)OCc2ccccc2)CCOCCOCC1 | 4 | 2 | 61* | -11 | 12 | 34 | -4
CN(c1ccccc1)c1ccc(/C=C(\C#N)c2nnc3n2CCCCC3)cc1[N+](=O)[O-] | 14 | 1 | 56* | -12 | 10 | 9 | 14
CCCc1nc2ccc(NC(=O)c3cccs3)cc2c(=O)n1Cc1ccc(Cl)cc1 | -2 | 0 | 72* | -8 | 9 | 15 | -7
O=C(c1ccc(Cn2c(=O)[nH]c3ccccc3c2=O)cc1)N1CCN(c2ccccc2)CC1 | 5 | 2 | 94* | 0 | 11 | 20 | 14
CCO[C@@H]1OC(C(=O)N2CCN(C)CC2)=C[C@H](C(C)(C)C)[C@H]1CCCO | 0 | 0 | -3 | -2 | 20 | 6 | x
O=C1CC(c2cccs2)c2ccc3ccccc3c2N1 (stereo not given) | 3 | 0 | 6 | -9 | 19 | 8 | x
Clc1cncc(Cl)c1N/N=C/c1ccncc1 | 5 | -1 | 26 | 91* | 8 | 4 | x | PKD FP artifact=-24
CC(CNC(=O)C(C)C)NC(=O)C(C)C (stereo not given) | 1 | 0 | 2 | -7 | 21 | 14 | x
Cc1ccc2c(CC(=O)Nc3cccc(S(=O)(=O)N4CCOCC4)c3)coc2c1 | 2 | 0 | 5 | 2 | 8 | 16 | x
CCn1c(SCc2c(F)cccc2Cl)nnc1-c1ccco1 | 10 | 1 | 9 | -13 | 34 | 11 | x
CCCOP(=O)(OCCC)c1c([N+](=O)[O-])cc(C(F)(F)F)cc1[N+](=O)[O-] | 2 | 1 | 54* | -1 | 14 | 16 | 1
Cc1cc(C)cc(OCC(=O)OCC(=O)Nc2ccc(Cl)cn2)c1 | -3 | 0 | -11 | 1 | 16 | 8 | x
O=C(O)c1nn2cc(CCO)cnc2c1Cl | 1 | 0 | -1 | -1 | 11 | 14 | x
OCCN1CCN(c2cc(C(F)(F)F)nc3c(F)cccc23)CC1 | x | x | x | x | x | -1 | x
Nc1nc2ccccc2n1/N=C/c1cccnc1 | 1 | 0 | 21 | 69* | 17 | 22 | x | PKD FP artifact=-15
Cc1ccc(C)c(S(=O)(=O)N2CCCOC2CNC(=O)C(=O)NCCCn2ccnc2)c1 (stereo not given) | 0 | 0 | -3 | -10 | 11 | 10 | x
O=C(CSc1ccc(F)cc1)Nc1ccc(C2SCCS2)cc1 | x | x | x | x | x | 6 | x
FC(F)(F)c1nc(-c2ccncc2)ncc1-c1nnnn1-c1ccccc1 | 2 | 1 | 61* | 4 | 23 | 14 | 11
SMILES | ABCG2 block | ABCB1 block | Lmaj promast | PKD1 kinase inh | GSH fluor | Avidin fluor | L major 1uM | others
c1ccc2c(c1)nc(N1CCCCC1)c1ccccc12 | x | x | x | x | x | 5 | x
CC(=O)NC1=NN(C(C)=O)C2(S1)C(=O)N(CC(C)C)c1ccc(C)cc12 (stereo not given) | x | x | x | x | x | 23 | x
C=CCn1c(=NC(=O)c2ccccc2[N+](=O)[O-])sc2cc(S(C)(=O)=O)ccc21 | 46 | 2 | 8 | -4 | 12 | 10 | x
COc1ccc(Cl)cc1NC(=O)c1ccoc1C | 24 | 0 | 0 | -9 | 25 | 11 | x
COc1ccccc1CNc1nc2ccccc2n1CCN1CCCCC1 | 2 | 1 | 61* | -17 | 11 | 21 | 9
O=C(CSC1=NCCN1)NC12CC3CC(CC(C3)C1)C2 | 2 | 0 | 100* | -2 | 12 | 23 | -5
O=C(c1sc2ccccc2c1Cl)N(Cc1ccccc1Cl)C1CCS(=O)(=O)C1 (stereo not given) | 4 | 1 | 100* | -2 | 15 | 37 | -2
CN(c1cc(=O)n2ccccc2n1)C1CCCCC1 | 5 | 1 | 1 | -3 | 4 | 15 | x
NC(N)=NC(=O)c1nc(Cl)c(N)nc1N | 0 | 0 | -1 | 80* | 18 | 11 | x | PKD FP artifact=-1
CC(C)CNC(=O)c1oc2ccccc2c1COc1ccccc1 | 30 | 4 | 6 | -5 | 22 | 11 | x
O=[N+]([O-])c1cc(Cl)ccc1-c1nc(-c2ccccc2)no1 | 27 | 3 | 89* | -8 | 6 | 9 | -21
CN(CC(=O)NCc1ccco1)S(=O)(=O)c1cccc2cccnc12 | 5 | 1 | -6 | 1 | 21 | 14 | x
CC(C)CNC(=O)CCc1c[nH]c2ccccc12 | 21 | 1 | -3 | -5 | 31 | 10 | x
CS(=O)(=O)N(CC(=O)Nc1cccc([N+](=O)[O-])c1)c1ccccc1 | 3 | 0 | -2 | -3 | 10 | 21 | x
Cc1cccc(NC(=O)C2SC(=Nc3c(C)cccc3C)C(C(=O)N3CCOCC3)=C2N)c1 (stereo not given) | -2 | -1 | 0 | -8 | 11 | 12 | x
c1ccc(-c2n[nH]c3ccccc23)cc1 | 3 | 0 | -1 | 90* | 17 | 9 | x | PKD FP artifact=-7
CCc1ccc(N2CC(O)(c3cccs3)[N+]3=C2SCCC3)cc1 (stereo not given) | -1 | 0 | 72* | -4 | 10 | 24 | 4
Oc1c(Cl)cc(Cl)cc1/C=C/c1ccc2cccc(O)c2n1 | 1 | 1 | 46 | 2 | 15 | 9 | x
O=Cc1cn(-c2ccc(F)cc2)c2ccccc12 | 11 | 0 | 0 | -10 | 16 | 12 | x
O=C(OCc1ccccc1)c1cn(-c2ccccc2)nc1-c1ccncc1 | 5 | 1 | 69* | -13 | 16 | 9 | 9
Clc1ccc(Nc2ccc(-n3ccnc3)nn2)cc1Cl | 1 | 0 | 51* | 52* | 15 | 37 | -3 | PKD FP artifact=-6
Cc1ccc(CNC(=O)C2(NC(=O)Nc3ccc(C)cc3)CCCCC2)cc1 | 2 | 0 | 18 | 5 | 55 | 26 | x
